Calls of active or inactive are those of the source. No cut-off for these calls is given here. Square brackets hold non-standard residues; d marks the D form. Peptide text beside a SMILES is read from it. * marks the point of attachment. X1 = O=C(COc1ccc(/C=C/C2=[N+]3C(=Cc4ccc(-c5cccs5)n4[B-]3(F)F)C=C2)cc1)*; Propanoyl(3-Pip(4-O-2-BnPh)) = O=C(CCN1CCC(Oc2ccccc2Cc2ccccc2)CC1)*; X3 = Cc1cc(C)n2c1C=C1C=CC(/C=C/c3ccc(OCC(=O)*)cc3)=[N+]1[B-]2(F)F; BODIPY(FL) = CC1=CC(C)=[N+]2C1=Cc1ccc(CCC(=O)*)n1[B-]2(F)F; X2 = O=C(CCC1=[N+]2C(=Cc3ccc(-c4cccs4)n3[B-]2(F)F)C=C1)*; βAla = NCCC(=O)O
Columns and labels:
[1] = target: T1, Histamine H1 receptor (Homo sapiens, UniProt P35367); assay: Binding affinity to human H1R expressed in CHO cells using Fluo-4AM as substrate incubated for 1 hrs by calcium mobilization assay based fluorometric analysis; assay type: cell-based; details: filed as antagonist
[2] = target: T1, Histamine H1 receptor; assay: Binding affinity to human H1R expressed in CHO cells assessed as shift in histamine-mediated calcium response at 1 uM using Fluo-4AM as a substrate incubated for 1 hrs by calcium mobilization assay based fluorometric analysis; assay type: cell-based; details: filed as antagonist
[3] = target: Histamine H3 receptor (Homo sapiens) (UniProt Q9Y5N1); assay: Binding affinity to NLuc-tagged human H3R expressed in HEK293T cell homogenates at 1 uM using NanoGlo as substrate preincubated for 2 hrs followed by substrate addition measured after 5 min in presence of clobenpropit by NanoBRET saturation binding assay; details: filed as antagonist, time 125.0 min
[4] = target: Histamine H4 receptor (Homo sapiens) (UniProt Q9H3N8); assay: Binding affinity to NLuc-tagged human H4R expressed in HEK293T cell homogenates at 1 uM using NanoGlo as substrate preincubated for 2 hrs followed by substrate addition measured after 5 min in presence of clobenpropit by NanoBRET saturation binding assay; details: filed as antagonist, time 125.0 min
[5] = target: T1, Histamine H1 receptor; assay: Binding affinity to human H1R expressed in CHO cells using Fluo-4AM as a substrate incubated for 45 mins by calcium mobilization assay based fluorometric analysis; assay type: cell-based; details: filed as antagonist
[6] = target: T1, Histamine H1 receptor; assay: Binding affinity to NLuc-tagged human H1R expressed in HEK293T cells assessed as association rate constant (kon) using furimazine as substrate measured after 90 mins by NanoBRET binding assay; assay type: cell-based; details: filed as antagonist
In short: (§1)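 Live HEK293T cells expressing Nluc-tagged human H1R; fluorescent ligand added at several concentrations and BRET read in real time every min for 90 min at room temperature. kon and koff obtained from association kinetics; mean residence time taken as 1/koff. Values are means ± SEM of 4–5 separate experiments, each in triplicate.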

[7] = target: T1, Histamine H1 receptor; assay: Binding affinity to NLuc-tagged human H1R expressed in HEK293T cells assessed as dissociation rate constant (koff) using furimazine as substrate measured after 90 mins by NanoBRET binding assay; assay type: cell-based; details: filed as antagonist; in short: as §1
[8] = target: T1, Histamine H1 receptor; assay: Binding affinity to NLuc-tagged human H1R expressed in HEK293T cells at assessed as ratio of association rate constant to dissociation rate constant by NanoBRET binding assay; assay type: cell-based; details: filed as antagonist
In short: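 Real-time NanoBRET association kinetics on Nluc-H1R HEK293T cells. Several fluorescent ligand concentrations were tested, with BRET read every min for 90 min at room temperature. pKD was derived from kon/koff. Means ± SEM from 4–5 experiments in triplicate.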

[9] = target: T1, Histamine H1 receptor; assay: Displacement of VUF13816-based fluorescent ligand 1 from Nluc-tagged human H1R expressed in HEK293T cells assessed as fold change incubated for 2 hrs by NanoBRET competition binding assay; details: filed as antagonist
[10] = target: T1, Histamine H1 receptor; assay: Displacement of VUF13816-based fluorescent ligand 1 from Nluc-tagged human H1R expressed in HEK293T cells incubated for 2 hrs by NanoBRET competition binding assay
[11] = Drug localization in plasma membrane of chinese hamster CHO cells expressing YFP-tagged H1R at 1 to 25 nM incubated for 30 min by confocal microscopy; assay type: ADME, cell membranes, Cricetulus griseus; details: 0.5 h, 0.025 µM, dose 1-25 nM
In short: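 CHO cells expressing YFP-tagged H1R were incubated for 30 min at 37 °C with fluorescent ligand at 1, 5, 10 or 25 nM, with or without 10 μM mepyramine pretreatment to define nonspecific binding. Plasma membrane versus intracellular localization was judged by confocal imaging in red and green channels. Three independent experiments.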

T1 sequence (P35367 whole entry): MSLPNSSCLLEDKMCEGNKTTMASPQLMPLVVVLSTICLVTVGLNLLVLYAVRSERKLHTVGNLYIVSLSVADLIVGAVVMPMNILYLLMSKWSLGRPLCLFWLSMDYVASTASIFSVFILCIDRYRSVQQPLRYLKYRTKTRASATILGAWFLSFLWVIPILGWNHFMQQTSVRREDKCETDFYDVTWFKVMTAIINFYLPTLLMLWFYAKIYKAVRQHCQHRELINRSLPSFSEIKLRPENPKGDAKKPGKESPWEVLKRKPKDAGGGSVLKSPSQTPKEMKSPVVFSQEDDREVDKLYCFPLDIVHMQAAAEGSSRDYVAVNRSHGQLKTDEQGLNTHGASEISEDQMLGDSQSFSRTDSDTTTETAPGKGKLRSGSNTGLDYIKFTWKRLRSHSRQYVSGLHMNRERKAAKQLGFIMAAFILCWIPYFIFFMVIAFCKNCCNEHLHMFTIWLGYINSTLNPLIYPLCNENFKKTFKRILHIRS
Sequence of Histamine H4 receptor (Homo sapiens) (Q9H3N8 whole entry): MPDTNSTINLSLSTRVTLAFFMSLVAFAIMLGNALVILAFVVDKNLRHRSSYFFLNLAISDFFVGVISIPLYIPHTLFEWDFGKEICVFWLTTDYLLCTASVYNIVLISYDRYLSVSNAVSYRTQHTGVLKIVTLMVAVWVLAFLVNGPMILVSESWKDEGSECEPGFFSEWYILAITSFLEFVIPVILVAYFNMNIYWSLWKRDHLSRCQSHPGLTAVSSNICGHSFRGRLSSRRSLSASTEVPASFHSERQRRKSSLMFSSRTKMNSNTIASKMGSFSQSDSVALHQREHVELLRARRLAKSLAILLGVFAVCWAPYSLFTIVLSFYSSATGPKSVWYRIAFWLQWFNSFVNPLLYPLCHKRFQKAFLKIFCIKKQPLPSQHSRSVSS
Sequence of Histamine H3 receptor (Homo sapiens) (Q9Y5N1 whole entry): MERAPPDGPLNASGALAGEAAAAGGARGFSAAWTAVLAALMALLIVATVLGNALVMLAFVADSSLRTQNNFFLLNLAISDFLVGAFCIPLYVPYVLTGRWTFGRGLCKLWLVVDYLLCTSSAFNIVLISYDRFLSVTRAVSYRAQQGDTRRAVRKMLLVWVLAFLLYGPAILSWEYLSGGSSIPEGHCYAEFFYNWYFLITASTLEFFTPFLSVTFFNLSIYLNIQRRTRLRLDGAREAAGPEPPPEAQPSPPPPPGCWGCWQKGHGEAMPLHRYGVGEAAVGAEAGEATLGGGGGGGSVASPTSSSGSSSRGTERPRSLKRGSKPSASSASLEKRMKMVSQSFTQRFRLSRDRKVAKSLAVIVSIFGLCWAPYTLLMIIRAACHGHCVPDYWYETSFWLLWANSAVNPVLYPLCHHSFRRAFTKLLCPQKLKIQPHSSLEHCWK

SMILES	pKb [1]	Activity [2]	also measured
CC(C)[C@H](NC(=O)CCN1CCC(Oc2ccccc2Cc2ccccc2)CC1)C(=O)N[C@@H](CO)C(=O)N[C@@H](CC(N)=O)C(=O)NCCC(=O)N[C@@H](CCCCNC(=O)CCCCC[N+]1=C(/C=C/C=C/C=C2/N(C)c3ccc(S(=O)(=O)[O-])cc3C2(C)C)C(C)(C)c2cc(S(=O)(=O)O)ccc21)C(N)=O	5.33	Active	–
C[C@H](NC(=O)[C@H](C)NC(=O)[C@H](Cc1ccccc1)NC(=O)CCN1CCC(Oc2ccccc2Cc2ccccc2)CC1)C(=O)NCCC(=O)N[C@@H](CCCCNC(=O)CCCCC[N+]1=C(/C=C/C=C/C=C2/N(C)c3ccc(S(=O)(=O)[O-])cc3C2(C)C)C(C)(C)c2cc(S(=O)(=O)O)ccc21)C(N)=O	6.09	Active	–
N=C(NCc1ccc(Cl)cc1)SCCCc1c[nH]cn1	–	–	Activity [3]: Active; Activity [4]: Active
C[C@@H](NC(=O)CCN1CCC(Oc2ccccc2Cc2ccccc2)CC1)C(=O)N[C@H](C)C(=O)N[C@H](C)C(=O)NCCNC(=O)CCCCCNC(=O)COc1ccc(/C=C/C2=[N+]3C(=Cc4ccc(-c5cccs5)n4[B-]3(F)F)C=C2)cc1 (stereo in doubt)	–	–	pKb [5]: 8.6
Cc1cc(C)n2c1C=C1C=CC(CCC(=O)NCCCC[C@H](NC(=O)CCNC(=O)[C@H](C)NC(=O)[C@H](C)NC(=O)[C@H](Cc3ccccc3)NC(=O)CCN3CCC(Oc4ccccc4Cc4ccccc4)CC3)C(N)=O)=[N+]1[B-]2(F)F ({Propanoyl(3-Pip(4-O-2-BnPh))}-FAA[βAla]K(BODIPY(FL))-NH2)	7.46	Active	–
C[C@H](NC(=O)[C@H](C)NC(=O)[C@H](Cc1ccccc1)NC(=O)CCN1CCC(Oc2ccccc2Cc2ccccc2)CC1)C(=O)NCCC(=O)N[C@@H](CCCCNC(=O)COc1ccc(/C=C/C2=[N+]3C(=Cc4ccc(-c5cccs5)n4[B-]3(F)F)C=C2)cc1)C(N)=O ({Propanoyl(3-Pip(4-O-2-BnPh))}-FAA[βAla]K(X1)-NH2)	8.59	Active	K [6]: 0.686 10^6/M/min; K [7]: 0.014 min⁻¹; pKd [8]: 7.64
C[C@H](NC(=O)[C@H](C)NC(=O)[C@H](Cc1ccccc1)NC(=O)CCN1CCC(Oc2ccccc2Cc2ccccc2)CC1)C(=O)NCCC(=O)N[C@@H](CCCCNC(=O)CCC1=[N+]2C(=Cc3ccc(-c4cccs4)n3[B-]2(F)F)C=C1)C(N)=O ({Propanoyl(3-Pip(4-O-2-BnPh))}-FAA[βAla]K(X2)-NH2)	6.44	Active	–
Cc1cc(C)n2c1C=C1C=CC(/C=C/c3ccc(OCC(=O)NCCCC[C@H](NC(=O)CCNC(=O)[C@H](C)NC(=O)[C@H](C)NC(=O)[C@H](Cc4ccccc4)NC(=O)CCN4CCC(Oc5ccccc5Cc5ccccc5)CC4)C(N)=O)cc3)=[N+]1[B-]2(F)F ({Propanoyl(3-Pip(4-O-2-BnPh))}-FAA[βAla]K(X3)-NH2)	6.99	Active	–
CC(C)[C@H](NC(=O)CCN1CCC(Oc2ccccc2Cc2ccccc2)CC1)C(=O)N[C@@H](C)C(=O)N[C@@H](C)C(=O)N[C@H](Cc1ccccc1)C(N)=O ({Propanoyl(3-Pip(4-O-2-BnPh))}-VAA[dF]-NH2)	–	–	fold change (FC) [9]: 2
CC(C)[C@H](NC(=O)CCN1CCC(Oc2ccccc2Cc2ccccc2)CC1)C(=O)N[C@@H](CO)C(=O)N[C@@H](C)C(=O)N[C@H](Cc1ccccc1)C(N)=O ({Propanoyl(3-Pip(4-O-2-BnPh))}-VSA[dF]-NH2)	–	–	fold change (FC) [9]: 2
CC(C)[C@H](NC(=O)CCN1CCC(Oc2ccccc2Cc2ccccc2)CC1)C(=O)N[C@@H](CO)C(=O)N[C@@H](CC(N)=O)C(=O)N[C@@H](Cc1ccccc1)C(N)=O ({Propanoyl(3-Pip(4-O-2-BnPh))}-VSNF-NH2)	–	–	Ki [10]: 89 nM
Cc1cc(C)n2c1C=C1C=CC(CCC(=O)NCCCC[C@H](NC(=O)CCNC(=O)[C@H](CC(N)=O)NC(=O)[C@H](CO)NC(=O)[C@@H](NC(=O)CCN3CCC(Oc4ccccc4Cc4ccccc4)CC3)C(C)C)C(N)=O)=[N+]1[B-]2(F)F ({Propanoyl(3-Pip(4-O-2-BnPh))}-VSN[βAla]K(BODIPY(FL))-NH2)	6.95	Active	–
CC(C)[C@H](NC(=O)CCN1CCC(Oc2ccccc2Cc2ccccc2)CC1)C(=O)N[C@@H](CO)C(=O)N[C@@H](CC(N)=O)C(=O)NCCC(=O)N[C@@H](CCCCNC(=O)COc1ccc(/C=C/C2=[N+]3C(=Cc4ccc(-c5cccs5)n4[B-]3(F)F)C=C2)cc1)C(N)=O ({Propanoyl(3-Pip(4-O-2-BnPh))}-VSN[βAla]K(X1)-NH2)	8.56	Active	K [6]: 0.839 10^6/M/min; K [7]: 0.014 min⁻¹; pKd [8]: 7.74; Drug uptake [11]: Active
CC(C)[C@H](NC(=O)CCN1CCC(Oc2ccccc2Cc2ccccc2)CC1)C(=O)N[C@@H](CO)C(=O)N[C@@H](CC(N)=O)C(=O)NCCC(=O)N[C@@H](CCCCNC(=O)CCC1=[N+]2C(=Cc3ccc(-c4cccs4)n3[B-]2(F)F)C=C1)C(N)=O ({Propanoyl(3-Pip(4-O-2-BnPh))}-VSN[βAla]K(X2)-NH2)	6.52	Active	–
Cc1cc(C)n2c1C=C1C=CC(/C=C/c3ccc(OCC(=O)NCCCC[C@H](NC(=O)CCNC(=O)[C@H](CC(N)=O)NC(=O)[C@H](CO)NC(=O)[C@@H](NC(=O)CCN4CCC(Oc5ccccc5Cc5ccccc5)CC4)C(C)C)C(N)=O)cc3)=[N+]1[B-]2(F)F ({Propanoyl(3-Pip(4-O-2-BnPh))}-VSN[βAla]K(X3)-NH2)	6.96	Active	–
CC(C)[C@H](NC(=O)CCN1CCC(Oc2ccccc2Cc2ccccc2)CC1)C(=O)N[C@@H](CO)C(=O)N[C@@H](CO)C(=O)N[C@H](Cc1ccccc1)C(N)=O ({Propanoyl(3-Pip(4-O-2-BnPh))}-VSS[dF]-NH2)	–	–	fold change (FC) [9]: 2
CC(C)[C@H](NC(=O)CCN1CCC(Oc2ccccc2Cc2ccccc2)CC1)C(=O)N[C@@H](CO)C(=O)N[C@@H](Cc1ccc(O)cc1)C(=O)N[C@@H](Cc1ccccc1)C(N)=O ({Propanoyl(3-Pip(4-O-2-BnPh))}-VSYF-NH2)	–	–	Ki [10]: 437 nM
CC(C)[C@H](NC(=O)CCN1CCC(Oc2ccccc2Cc2ccccc2)CC1)C(=O)N[C@@H](CO)C(=O)N[C@@H](Cc1ccc(O)cc1)C(=O)N[C@H](Cc1ccccc1)C(N)=O ({Propanoyl(3-Pip(4-O-2-BnPh))}-VSY[dF]-NH2)	–	–	fold change (FC) [9]: 2

Source: ChEMBL document CHEMBL5154946, “Optimization of Peptide Linker-Based Fluorescent Ligands for the Histamine H1 Receptor” (J Med Chem, 2022)
